Test results published in ChEMBL document CHEMBL1139140, “Synthesis, antimycobacterial activity evaluation, and QSAR studies of chalcone derivatives” (2007).

Assays:
[1] = test system: Mycobacterium tuberculosis; assay: Antimicrobial activity against Mycobacterium tuberculosis H37Rv at 50 ug/ml assessed as reduction of relative light units; format: functional; parameters: scale not given: the % may be the effect or the level left
How it was run: (§1)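 Luciferase reporter phage assay on M. tuberculosis H37Rv. Bacteria (McFarland No.2 suspension) in G7H9, with or without compound, incubated 72 h at 37 °C; two drug-free controls per sample. Phage phAE129 with CaCl2 added, then 4 h at 37 °C. D-luciferin (0.3 mM, citrate pH 4.5) added; RLU read after 10 s integration, duplicate readings averaged. Percent RLU reduction versus control; repeated if control mean RLU <1000.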

[2] = test system: Mycobacterium tuberculosis; assay: Antimicrobial activity against Mycobacterium tuberculosis H37Rv at 100 ug/ml assessed as reduction of relative light units; format: functional; parameters: scale not given: the % may be the effect or the level left; how it was run: as §1

| Structure (SMILES) | Activity [1] | Activity [2] |
| --- | --- | --- |
| COc1ccccc1/C=C/C(=O)c1ccccc1 | 66.07% | 72.98% |
| COc1ccc(/C=C/C(=O)c2cccc([N+](=O)[O-])c2)c(OC)c1 | 92.19% | 96.45% |
| CSc1ccc(/C=C/C(=O)c2ccc([N+](=O)[O-])cc2)cc1 | 30.95% | 48.06% |
| CSc1ccc(/C=C/C(=O)c2ccc(Cl)cc2)cc1 | 24.06% | 48.83% |
| COc1ccc(/C=C/C(=O)c2ccc(Cl)cc2Cl)cc1OC | 0% | 12.17% |
| COc1ccc(/C=C/C(=O)c2ccc(C)cc2)cc1 | 60.24% | 98.52% |
| CN(C)c1ccc(/C=C/C(=O)c2cccc([N+](=O)[O-])c2)cc1 | 90.06% | 96.22% |
| CSc1ccc(/C=C/C(=O)c2cccc(O)c2)cc1 | 31.59% | 98.86% |
| COc1ccc(C(=O)/C=C/c2ccc(SC)cc2)cc1 | 7.36% | 17.38% |
| CSc1ccc(/C=C/C(=O)c2ccc(C)cc2)cc1 | 16.88% | 51.59% |
| CSc1ccc(/C=C/C(=O)c2ccccc2O)cc1 | 68.41% | 90.52% |
| CSc1ccc(/C=C/C(=O)c2ccccc2)cc1 | 46.29% | 66.51% |
| CSc1ccc(/C=C/C(=O)c2ccc(Cl)cc2Cl)cc1 | 0% | 0% |
| CSc1ccc(/C=C/C(=O)c2ccc(Br)cc2)cc1 | 0% | 21.87% |
| CN(C)c1ccc(/C=C/C(=O)c2ccccc2)cc1 | 70.02% | 70.18% |
| COc1ccccc1/C=C/C(=O)c1cccc([N+](=O)[O-])c1 | 84.16% | 97.94% |
| CSc1ccc(/C=C/C(=O)c2ccc(O)cc2)cc1 | 29.25% | 55.16% |
| COc1ccc(/C=C/C(=O)c2cccc(O)c2)cc1 | 98.9% | 99.04% |
| CSc1ccc(/C=C/C(=O)c2cccc([N+](=O)[O-])c2)cc1 | 0% | 0% |
| COc1ccc(/C=C/C(=O)c2cccc([N+](=O)[O-])c2)cc1OC | 64.61% | 89.27% |
| COc1ccccc1/C=C/C(=O)c1ccc([N+](=O)[O-])cc1 | 94.3% | 98.15% |
| CN(C)c1ccc(/C=C/C(=O)c2ccc(Cl)cc2Cl)cc1 | 31.55% | 33.8% |
| COc1cc(/C=C/C(=O)c2ccccc2)cc(OC)c1OC | 43.16% | 63.9% |
| COc1ccc(/C=C/C(=O)c2ccccc2)cc1 [4-METHOXY CHALCONE] | 58.75% | 65.08% |
| O=C(/C=C/c1ccccc1)c1ccccc1 [CHALCONE] | 41.93% | 50.64% |
